Measurements taken from publication PMC3858174 (Bioorganic & medicinal chemistry, 2013).

Assays:
Adrenergic α1A = target: T1, Adrenergic α1A (Homo sapiens, UniProt P35348); test: NIMH-PDSP binding assay, Adrenergic α1A
T1 sequence (P35348 1-466): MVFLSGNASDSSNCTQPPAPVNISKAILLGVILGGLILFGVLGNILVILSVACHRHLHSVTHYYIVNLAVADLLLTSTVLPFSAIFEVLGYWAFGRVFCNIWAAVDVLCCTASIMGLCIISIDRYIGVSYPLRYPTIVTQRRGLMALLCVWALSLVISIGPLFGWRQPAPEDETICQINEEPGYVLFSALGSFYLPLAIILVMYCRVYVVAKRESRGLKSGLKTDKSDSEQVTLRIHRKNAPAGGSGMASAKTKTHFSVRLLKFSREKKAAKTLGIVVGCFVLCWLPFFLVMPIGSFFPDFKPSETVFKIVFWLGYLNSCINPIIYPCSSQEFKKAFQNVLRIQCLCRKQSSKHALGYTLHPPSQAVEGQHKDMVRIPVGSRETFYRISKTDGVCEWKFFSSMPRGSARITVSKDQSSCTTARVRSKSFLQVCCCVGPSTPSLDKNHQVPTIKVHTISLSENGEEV

BZP Rat Brain Site = test: NIMH-PDSP binding assay, BZP Rat Brain Site; settings: read-out: Ki BZP Rat Brain Site
Dopamine2 = Dopamine2 (Homo sapiens, UniProt P14416); test: NIMH-PDSP binding assay, Dopamine2
Dopamine2, sequence (P14416 whole entry): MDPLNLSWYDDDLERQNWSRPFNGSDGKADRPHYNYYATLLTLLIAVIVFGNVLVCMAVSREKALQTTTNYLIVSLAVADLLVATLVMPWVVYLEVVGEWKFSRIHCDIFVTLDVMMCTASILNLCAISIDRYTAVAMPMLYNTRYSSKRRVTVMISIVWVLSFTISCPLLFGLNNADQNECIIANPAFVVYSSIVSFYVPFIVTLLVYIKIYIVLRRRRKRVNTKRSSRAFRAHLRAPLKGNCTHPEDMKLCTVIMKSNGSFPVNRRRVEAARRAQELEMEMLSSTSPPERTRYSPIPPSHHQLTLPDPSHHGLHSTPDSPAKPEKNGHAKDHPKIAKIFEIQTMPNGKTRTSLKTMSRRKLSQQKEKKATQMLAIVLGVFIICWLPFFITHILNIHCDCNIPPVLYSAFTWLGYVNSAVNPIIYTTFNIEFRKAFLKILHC

Dopamine3 = Dopamine3 (Homo sapiens, UniProt P35462); test: NIMH-PDSP binding assay, Dopamine3
Dopamine3, sequence (P35462 whole entry): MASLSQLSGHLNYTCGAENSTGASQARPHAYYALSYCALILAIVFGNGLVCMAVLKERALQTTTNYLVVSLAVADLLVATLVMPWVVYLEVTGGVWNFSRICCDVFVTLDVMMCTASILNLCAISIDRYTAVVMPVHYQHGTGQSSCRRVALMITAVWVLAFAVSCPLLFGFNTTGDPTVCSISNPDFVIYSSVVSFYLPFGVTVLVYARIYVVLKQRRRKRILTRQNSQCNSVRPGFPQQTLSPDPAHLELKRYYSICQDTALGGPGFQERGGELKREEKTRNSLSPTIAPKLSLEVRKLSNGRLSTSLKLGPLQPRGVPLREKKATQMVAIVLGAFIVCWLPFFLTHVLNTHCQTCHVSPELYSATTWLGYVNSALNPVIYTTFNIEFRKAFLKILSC

5HT7 = 5HT7 (Homo sapiens, UniProt P34969); test: NIMH-PDSP binding assay, 5HT7
5HT7, sequence (P34969 whole entry, species assumed): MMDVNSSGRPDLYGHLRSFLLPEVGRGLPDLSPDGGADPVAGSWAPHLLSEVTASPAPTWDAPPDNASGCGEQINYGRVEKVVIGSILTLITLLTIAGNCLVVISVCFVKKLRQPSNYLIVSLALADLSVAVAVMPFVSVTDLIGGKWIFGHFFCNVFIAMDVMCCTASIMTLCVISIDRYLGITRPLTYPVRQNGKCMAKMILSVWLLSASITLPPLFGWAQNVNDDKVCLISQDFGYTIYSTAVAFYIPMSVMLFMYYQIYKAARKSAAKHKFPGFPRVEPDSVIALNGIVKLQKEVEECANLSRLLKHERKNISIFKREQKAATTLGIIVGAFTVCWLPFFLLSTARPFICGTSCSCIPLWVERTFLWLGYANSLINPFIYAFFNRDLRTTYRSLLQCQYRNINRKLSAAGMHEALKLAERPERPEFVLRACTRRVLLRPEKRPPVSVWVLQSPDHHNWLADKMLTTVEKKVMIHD

5-HT1AR [1] = settings: 5-HT1AR-rich regions such as hippocampus, amygdala, cortex and cingulate regions; cited from earlier work
[2] = logPo/w by shake flask method; type: physicochemical
Stability of formulation = type: physicochemical; settings: 10% ethanol-90% saline; analytical HPLC and radio-TLC
5-HT1AR [3] = test: PET imaging in anesthetized baboon; type: in vivo, baboon (Papio anubis)
Outline: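 Two fasted male baboons: ketamine 10 mg/kg im, then 1.5–2.0% isoflurane via endotracheal tube, core temperature held at 37 °C. Saline iv line and arterial line placed. 10 min transmission scan, then 111 ± 18 MBq radiotracer as iv bolus. 3-D emission data collected for 180 min. MRI-coregistered regions of interest, left and right averaged.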

COc1ccccc1N1CCN(CCCCn2ncc(=O)n(C)c2=O)CC1 [CUMI-101]
less affinity for α1A AR in comparison to 5-HT1AR (Adrenergic α1A): 45 fold | Ki (BZP Rat Brain Site): > 10 µM | Ki Dopamine2 (Dopamine2): did not show any significant binding | Ki Dopamine3 (Dopamine3): did not show any significant binding

Cn1c(=O)cnn(CCCCN2CCN(c3ccccc3OCCF)CC2)c1=O [FECUMI-101, 2-(4-(4-(2-(2-fluoroethoxy)phenyl)piperazin-1-yl)butyl)-4-methyl-1,2,4-triazine-3,5(2H,4H)-dione]
selectivity to 5-HT1A over 5-HT7 (5HT7): 172 fold

Cn1c(=O)cnn(CCCCN2CCN(c3ccccc3O[11CH3])CC2)c1=O [[^11C]CUMI-101]
lower BPF in comparison with [11C]WAY-100635 scans (5-HT1AR [1]): ~ 50%

Cn1c(=O)cnn(CCCCN2CCN(c3ccccc3OCC[18F])CC2)c1=O [[^18F]FECUMI-101, [18F]2-(4-(4-(2-(2-fluoroethoxy)phenyl)piperazin-1-yl)butyl)-4-methyl-1,2,4-triazine-3,5(2H,4H)-dione]
logPo/w [2]: 1.2 | Stability of radioproduct in formulation, no significant de[18F]fluorination (Stability of formulation): up to 4 h | BBB penetration (5-HT1AR [3]; anesthetized baboon, 111 ± 18 MBq i.v.): penetrates the BBB | in vivo radio[18F]defluorination (skull image) (5-HT1AR [3]; baboon PET): No skull image
